This passage reports Activity results from ChEMBL document CHEMBL5357067, “Selective (α)-l-Rhamnosylation and Neuroprotective Activity Exploration of Cardiotonic Steroids” (ACS Med Chem Lett, 2024).

SMILES strings stand for the structures. Calls of active or inactive are those of the source. No cut-off for these calls is given here.

What all share (type): functional, cell-based
For test [1], the system named is Glial cell. The experiment in a line: Antiinflammatory activity in C57BL/6J mouse primary glial cells assessed as effect on IL-1 mRNA level at 200 nM incubated for 24 hrs by qPCR analysis. (In qPCR the cycle at which signal appears reflects the starting amount.)
Test [2] deals with Glial cell. The experiment in a line: Antiinflammatory activity in C57BL/6J mouse primary glial cells assessed as effect on IL-6 mRNA level at 200 nM incubated for 24 hrs by qPCR analysis.
Test [3] relates to Glial cell. The experiment in a line: Antiinflammatory activity in C57BL/6J mouse primary glial cells assessed as effect on TNF-alpha mRNA level at 200 nM incubated for 24 hrs by qPCR analysis.
The subject of test [4] is Glial cell. The experiment in a line: Antiinflammatory activity in C57BL/6J mouse primary glial cells assessed as effect on IKBKE mRNA level at 200 nM incubated for 24 hrs by qPCR analysis.
For test [5], the system named is Glial cell. The experiment in a line: Antiinflammatory activity in C57BL/6J mouse primary glial cells assessed as decrease in LPS-induced IL-1 mRNA level at 200 nM preincubated for 24 hrs followed by LPS stimulation by qPCR analysis. The gist of the method:
(§1)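 Primary glia from whole brains of 1–2-day-old neonatal C57BL/6J mice (meninges removed, collected in Ca/Mg-free HBSS, oligodendrocytes and neurons separated off). Cells were given 200 nM steroid and stimulated with LPS 250 ng/mL. DMSO served as negative control. Gene expression was measured by qPCR. Data are mean ± SEM, analysed by two-way ANOVA with Newman-Keuls post hoc test.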

The subject of test [6] is Glial cell. The experiment in a line: Antiinflammatory activity in C57BL/6J mouse primary glial cells assessed as decrease in LPS-induced IL-6 mRNA level at 200 nM preincubated for 24 hrs followed by LPS stimulation by qPCR analysis. The gist of the method:
as §1

Test [7] deals with Glial cell. The experiment in a line: Antiinflammatory activity in C57BL/6J mouse primary glial cells assessed as decrease in LPS-induced TNF-alpha mRNA level at 200 nM preincubated for 24 hrs followed by LPS stimulation by qPCR analysis. The gist of the method: as §1
Test [8] relates to Glial cell. The experiment in a line: Antiinflammatory activity in C57BL/6J mouse primary glial cells assessed as decrease in LPS-induced IKBKE mRNA level at 200 nM preincubated for 24 hrs followed by LPS stimulation by qPCR analysis. The procedure, abridged: as §1

On to `C[C@]12C[C@H]3O[C@H]4C[C@H](O)C[C@@]5(O)CC[C@H]([C@H]3[C@@]45CO)[C@@]1(O)CC[C@@H]2C1=CC(=O)OC1`, for which the result in the test on Glial cell [1], in the test on Glial cell [2], in the test with Glial cell [3], in the test on Glial cell [4], with Glial cell [5] and in the test with Glial cell [6] was inactive. The result in the test with Glial cell [7] and with Glial cell [8] was inactive.
On to `C[C@H]1O[C@@H](O[C@H]2[C@@H](O)C[C@H](O[C@H]3[C@@H](O)C[C@H](O[C@H]4CC[C@@]5(C)[C@H](CC[C@@H]6[C@@H]5C[C@@H](O)[C@]5(C)[C@@H](C7=CC(=O)OC7)CC[C@]65O)C4)O[C@@H]3C)O[C@@H]2C)C[C@H](O)[C@@H]1O`, for which the outcome with Glial cell [1], with Glial cell [2], in the test on Glial cell [3] and in the test with Glial cell [4] was inactive.
`C[C@@H]1O[C@@H](O[C@H]2C[C@@H](O)[C@]3(CO)[C@H]4[C@H](O)C[C@]5(C)[C@@H](C6=CC(=O)OC6)CC[C@]5(O)[C@@H]4CC[C@]3(O)C2)[C@H](O)[C@H](O)[C@H]1O`: the outcome with Glial cell [1], in the test with Glial cell [2], with Glial cell [3] and with Glial cell [4] was inactive. Moreover, the result with Glial cell [5], in the test with Glial cell [6], with Glial cell [7] and with Glial cell [8] was Active.
For `C[C@@H]1O[C@@H](O[C@H]2CC[C@]3(CO)[C@H]4CC[C@]5(C)[C@@H](C6=CC(=O)OC6)CC[C@]5(O)[C@@H]4CC[C@]3(O)C2)[C@H](O)[C@H](O)[C@H]1O`, the outcome in the test on Glial cell [1], in the test on Glial cell [2], with Glial cell [3] and in the test with Glial cell [4] was inactive. In addition, the outcome in the test with Glial cell [5], in the test with Glial cell [6], with Glial cell [7] and with Glial cell [8] was Active.
Take `C[C@@H]1O[C@@H](OC[C@@]23[C@@H]4[C@H]5CC[C@]2(O)C[C@@H](O)C[C@@H]3O[C@@H]4C[C@]2(C)[C@@H](C3=CC(=O)OC3)CC[C@]52O)[C@H](O)[C@H](O)[C@H]1O`: the result in the test on Glial cell [1], with Glial cell [2], with Glial cell [3], in the test on Glial cell [4] and in the test with Glial cell [6] was inactive. In addition, the result in the test with Glial cell [7] and in the test on Glial cell [8] was Active.
Take `C[C@@H]1O[C@@H](O[C@H]2C[C@@H]3O[C@@H]4C[C@]5(C)[C@@H](C6=CC(=O)OC6)CC[C@]5(O)[C@@H]5CC[C@](O)(C2)[C@@]3(CO)[C@H]54)[C@H](O)[C@H](O)[C@H]1O`: the result in the test with Glial cell [1], in the test on Glial cell [2], in the test on Glial cell [3] and with Glial cell [4] was inactive. Further, the result in the test on Glial cell [5], with Glial cell [6], in the test with Glial cell [7] and with Glial cell [8] was Active.
